In test [1] the target is T1, Integrin alpha-IIb/beta-3 (Homo sapiens, UniProt P05106+P08514). Description: Agonist activity at alpha2bbeta3 in human HEL cells assessed as increase in cell adhesion to fibrinogen pre-incubated for 30 mins before fibrinogen and further incubated for 1 hr by nitrophenyl-N-acetyl-beta-D-glucosaminide substrate based chromogenic assay. An outline of the steps: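 Compound or methanol vehicle pre-incubated with cells for 30 min at room temperature. Cells then plated on wells coated overnight at 4 °C with fibronectin 10 µg/mL (SK-MEL-24, K562, HT-29) or fibrinogen 10 µg/mL (MCF7, HEL). Seeding was 50,000 cells/well, or 100000 for HEL. Adhesion ran 1 h at room temperature. Wells washed with 1% BSA/PBS. Quadruplicate, at least three repeats.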
T1 sequence (P05106 27-788 limits assumed): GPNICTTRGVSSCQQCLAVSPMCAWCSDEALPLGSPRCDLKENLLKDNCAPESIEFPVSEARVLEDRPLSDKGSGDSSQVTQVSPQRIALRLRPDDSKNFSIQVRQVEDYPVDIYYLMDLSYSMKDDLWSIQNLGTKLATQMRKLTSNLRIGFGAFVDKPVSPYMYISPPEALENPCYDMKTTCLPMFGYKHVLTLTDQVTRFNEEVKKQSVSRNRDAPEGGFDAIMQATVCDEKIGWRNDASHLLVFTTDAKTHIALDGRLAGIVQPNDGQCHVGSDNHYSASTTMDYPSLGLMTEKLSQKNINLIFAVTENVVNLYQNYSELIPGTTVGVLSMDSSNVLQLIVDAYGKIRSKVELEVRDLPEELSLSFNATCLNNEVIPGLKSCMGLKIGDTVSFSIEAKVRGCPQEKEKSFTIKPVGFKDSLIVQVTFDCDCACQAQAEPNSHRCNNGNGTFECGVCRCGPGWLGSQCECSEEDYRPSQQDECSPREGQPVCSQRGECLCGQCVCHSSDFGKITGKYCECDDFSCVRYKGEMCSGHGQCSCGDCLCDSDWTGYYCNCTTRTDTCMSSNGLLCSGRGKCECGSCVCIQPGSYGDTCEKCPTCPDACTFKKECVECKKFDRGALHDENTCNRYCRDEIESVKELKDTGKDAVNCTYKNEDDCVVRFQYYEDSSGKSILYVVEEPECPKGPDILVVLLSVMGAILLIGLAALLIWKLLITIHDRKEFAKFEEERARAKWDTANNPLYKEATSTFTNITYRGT
T1 sequence (P08514 32-887 limits assumed): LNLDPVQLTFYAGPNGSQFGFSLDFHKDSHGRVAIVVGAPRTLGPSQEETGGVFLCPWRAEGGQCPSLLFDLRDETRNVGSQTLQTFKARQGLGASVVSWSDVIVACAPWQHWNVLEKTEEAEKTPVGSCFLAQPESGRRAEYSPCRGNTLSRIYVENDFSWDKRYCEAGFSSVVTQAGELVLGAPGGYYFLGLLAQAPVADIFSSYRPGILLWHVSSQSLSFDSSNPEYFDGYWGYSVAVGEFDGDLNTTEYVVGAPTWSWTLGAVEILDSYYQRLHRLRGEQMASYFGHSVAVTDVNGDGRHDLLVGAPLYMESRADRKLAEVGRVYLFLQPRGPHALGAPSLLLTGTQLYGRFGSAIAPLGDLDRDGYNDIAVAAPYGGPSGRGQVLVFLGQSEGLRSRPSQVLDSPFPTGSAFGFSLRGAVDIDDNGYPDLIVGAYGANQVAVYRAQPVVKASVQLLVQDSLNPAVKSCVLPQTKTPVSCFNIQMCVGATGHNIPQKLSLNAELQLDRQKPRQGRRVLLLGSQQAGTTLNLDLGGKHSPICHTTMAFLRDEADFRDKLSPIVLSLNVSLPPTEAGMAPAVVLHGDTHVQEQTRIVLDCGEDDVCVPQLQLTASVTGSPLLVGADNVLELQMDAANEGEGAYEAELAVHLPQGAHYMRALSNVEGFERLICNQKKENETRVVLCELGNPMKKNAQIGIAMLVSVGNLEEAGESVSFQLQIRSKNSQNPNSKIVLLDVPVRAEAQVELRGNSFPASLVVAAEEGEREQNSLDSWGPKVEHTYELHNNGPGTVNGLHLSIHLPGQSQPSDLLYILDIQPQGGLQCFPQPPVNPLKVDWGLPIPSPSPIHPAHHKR
T1 sequence (P08514 891-1039 limits assumed): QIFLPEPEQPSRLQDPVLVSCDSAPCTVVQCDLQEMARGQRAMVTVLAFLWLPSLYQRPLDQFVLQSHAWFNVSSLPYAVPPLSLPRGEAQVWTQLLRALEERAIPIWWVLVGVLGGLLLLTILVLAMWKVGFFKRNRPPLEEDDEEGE

Test [2] addresses Integrin alpha-L/beta-2 (LFA-1) (Homo sapiens, UniProt P05107+P20701). Description: Agonist activity at alphaLbeta2 in human Jurkat E6.1 cells assessed as increase in cell adhesion to ICAM1 pre-incubated for 30 mins before ICAM1 and further incubated for 30 mins by […]. In kind it is cell-based. A digest of the protocol:
(§1)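 Jurkat E6.1 cells labelled with CellTracker green CMFDA (12.5 µM, 30 min, 37 °C), washed, then pre-incubated 30 min at 37 °C with compound or methanol. Plated at 500,000/well on VCAM-1 (α4β1) or ICAM-1 (αLβ2) coated wells (5 µg/mL) for 30 min at 37 °C. Cells lysed in 0.5% Triton X-100; fluorescence read Ex485/Em535. Quadruplicate, at least three repeats.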

The target in test [3] is T2, Integrin alpha-4/beta-1 (Homo sapiens, UniProt P05556+P13612). Description: Agonist activity at alpha4beta1 in human Jurkat E6.1 cells assessed as increase in cell adhesion to VCAM1 at 10 ug/ml pre-incubated for 30 mins and further incubated for 30 mins in presence of neutralizing antibody against the alpha4 integrin subunit by nitrophenyl-N-acetyl-beta-D-glucosaminide substrate based chromogenic assay. Particulars: dose 10.0 µg/ml, time 60.0 min. A digest of the protocol:
(§2)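 Agonist-coated wells (10 µg/mL in methanol). Cells pre-treated 10 min before plating with neutralizing anti-α5, anti-αv or anti-α4 antibody (10 µg/mL), or pre-incubated with c(-RGDfV) (1 µM). K562 plated at 50,000/well and Jurkat E6.1 at 500,000/well. Adhesion quantified as in the standard assay.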

Test [4] addresses T3, Integrin alpha-V/beta-3 (Homo sapiens, UniProt P05106+P06756). The experiment in a line: Agonist activity at alphaVbeta3 in human SK-MEL-24 cells assessed as increase in cell adhesion to fibronectin pre-incubated for 30 mins before fibronectin and further incubated for 1 hr by nitrophenyl-N-acetyl-beta-D-glucosaminide substrate based chromogenic assay. An outline of the steps: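 Compound or methanol vehicle pre-incubated with cells for 30 min at room temperature. Cells then plated on wells coated overnight at 4 °C with fibronectin 10 µg/mL (SK-MEL-24, K562, HT-29) or fibrinogen 10 µg/mL (MCF7, HEL). Seeding was 50,000 cells/well, or 100000 for HEL. Adhesion ran 1 h at room temperature. Wells washed with 1% BSA/PBS. Adherent cells read by hexosaminidase substrate, absorbance 405 nm. Quadruplicate, at least three repeats.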
Target sequence in this assay (P05106 27-788 limits assumed): as the sequence (P05106 27-788 limits assumed) above
Target sequence in this assay (P06756 31-889 limits assumed): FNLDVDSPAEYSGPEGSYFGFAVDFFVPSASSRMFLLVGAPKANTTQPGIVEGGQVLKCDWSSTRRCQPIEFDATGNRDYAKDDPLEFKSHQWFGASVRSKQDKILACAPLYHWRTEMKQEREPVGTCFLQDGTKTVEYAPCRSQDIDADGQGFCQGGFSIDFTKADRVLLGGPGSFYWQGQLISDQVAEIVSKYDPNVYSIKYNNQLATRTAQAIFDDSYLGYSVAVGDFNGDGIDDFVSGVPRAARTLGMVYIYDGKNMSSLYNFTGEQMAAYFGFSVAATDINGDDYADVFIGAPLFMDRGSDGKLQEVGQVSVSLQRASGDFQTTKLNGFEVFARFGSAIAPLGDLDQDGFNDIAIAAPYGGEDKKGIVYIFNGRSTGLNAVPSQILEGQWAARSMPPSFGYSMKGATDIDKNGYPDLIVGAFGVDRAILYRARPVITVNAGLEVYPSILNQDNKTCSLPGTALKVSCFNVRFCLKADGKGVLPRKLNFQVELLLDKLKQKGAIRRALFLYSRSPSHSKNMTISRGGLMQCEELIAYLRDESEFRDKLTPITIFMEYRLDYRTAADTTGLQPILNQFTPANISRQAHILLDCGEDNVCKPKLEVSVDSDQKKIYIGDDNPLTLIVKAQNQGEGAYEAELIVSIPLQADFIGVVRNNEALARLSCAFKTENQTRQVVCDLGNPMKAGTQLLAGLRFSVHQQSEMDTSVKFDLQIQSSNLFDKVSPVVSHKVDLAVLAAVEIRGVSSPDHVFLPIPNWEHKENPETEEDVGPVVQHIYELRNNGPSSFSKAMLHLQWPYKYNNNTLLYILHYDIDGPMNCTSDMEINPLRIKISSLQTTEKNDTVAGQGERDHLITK
Target sequence in this assay (P06756 891-1048 limits assumed): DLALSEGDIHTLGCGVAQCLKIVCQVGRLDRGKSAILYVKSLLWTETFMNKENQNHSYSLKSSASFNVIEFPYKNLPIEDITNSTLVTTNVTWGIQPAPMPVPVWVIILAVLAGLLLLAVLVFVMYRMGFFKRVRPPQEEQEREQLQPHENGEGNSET

Test [5] has as its target T2, Integrin alpha-4/beta-1. The experiment in a line: Inhibition of fibronectin binding to […] isolated from human Jurkat E6.1 cells incubated for 1 hr by scintillation-proximity assay based competitive solid-phase binding assay. The test is classed as tissue-based.
For test [6], the target named is T2, Integrin alpha-4/beta-1. The experiment in a line: Agonist activity at alpha4beta1 in human Jurkat E6.1 cells assessed as increase in cell adhesion to VCAM1 pre-incubated for 30 mins before VCAM1 and further incubated for 30 mins by […]. In kind it is cell-based. A digest of the protocol: as §1
Test [7] deals with T4, Integrin alpha-5/beta-1 (Homo sapiens, UniProt P05556+P08648). Description: Agonist activity at alpha5beta1 in human K562 cells assessed as increase in cell adhesion to fibronectin at 10 ug/ml pre-incubated for 30 mins and further incubated for 1 hr in presence of integrin antagonist c(-RGDfV) by nitrophenyl-N-acetyl-beta-D-glucosaminide substrate based chromogenic assay. Particulars: dose 10.0 µg/ml, time 90.0 min. An outline of the steps:
as §2

In test [8] the target is T1, Integrin alpha-IIb/beta-3. The experiment in a line: Inhibition of fibrinogen binding to alpha2bbeta3 isolated from human HEL cells incubated for 1 hr by […] competitive solid-phase binding assay.
The target of test [9] is T4, Integrin alpha-5/beta-1. Description: Agonist activity at alpha5beta1 in human K562 cells assessed as increase in cell adhesion to fibronectin at 10 ug/ml […] and further incubated for 1 hr in presence of neutralizing antibody against the alpha5 integrin subunit by nitrophenyl-N-acetyl-beta-D-glucosaminide substrate based chromogenic assay. Particulars: dose 10.0 µg/ml, time 90.0 min.

In test [10] the target is Integrin alpha-L/beta-2 (Homo sapiens). The experiment in a line: Binding affinity to human alphaLbeta2 incubated for 1 hr by scintillation-proximity assay based competitive solid-phase binding assay.
Test [11] has as its target T3, Integrin alpha-V/beta-3. The experiment in a line: Agonist activity at human alphaVbeta3 expressed in HEK293 cells assessed as reduction in fibronectin-induced ERK1/2 phosphorylation at 1 to 100 nM by Western blot analysis. The test is classed as cell-based. The settings on record: filed as agonist, dose 1-100 nM. (In western blotting, separated proteins are transferred to a membrane and probed.)

The target in test [12] is Integrin alpha-L/beta-2 (LFA-1) (Homo sapiens) (UniProt P20701+P05107). The experiment in a line: Antagonist activity at alphaLbeta2 in human Jurkat E6.1 cells assessed as reduction in ICAM-1-induced ERK1/2 phosphorylation by Western blot analysis. In kind it is cell-based. Particulars: filed as antagonist.

The source made the active and inactive calls. The calls are words filed in the database; no cut-off is given here. Where only a bound is given, the exact number is not on record here.

The EC50 is the concentration that produces a half-maximal response. The term IC50 denotes the point on the concentration scale where inhibition reaches its midpoint. Low readings indicate greater potency in that assay, high ones weaker potency in that assay.

T2 sequence (P05556 whole entry): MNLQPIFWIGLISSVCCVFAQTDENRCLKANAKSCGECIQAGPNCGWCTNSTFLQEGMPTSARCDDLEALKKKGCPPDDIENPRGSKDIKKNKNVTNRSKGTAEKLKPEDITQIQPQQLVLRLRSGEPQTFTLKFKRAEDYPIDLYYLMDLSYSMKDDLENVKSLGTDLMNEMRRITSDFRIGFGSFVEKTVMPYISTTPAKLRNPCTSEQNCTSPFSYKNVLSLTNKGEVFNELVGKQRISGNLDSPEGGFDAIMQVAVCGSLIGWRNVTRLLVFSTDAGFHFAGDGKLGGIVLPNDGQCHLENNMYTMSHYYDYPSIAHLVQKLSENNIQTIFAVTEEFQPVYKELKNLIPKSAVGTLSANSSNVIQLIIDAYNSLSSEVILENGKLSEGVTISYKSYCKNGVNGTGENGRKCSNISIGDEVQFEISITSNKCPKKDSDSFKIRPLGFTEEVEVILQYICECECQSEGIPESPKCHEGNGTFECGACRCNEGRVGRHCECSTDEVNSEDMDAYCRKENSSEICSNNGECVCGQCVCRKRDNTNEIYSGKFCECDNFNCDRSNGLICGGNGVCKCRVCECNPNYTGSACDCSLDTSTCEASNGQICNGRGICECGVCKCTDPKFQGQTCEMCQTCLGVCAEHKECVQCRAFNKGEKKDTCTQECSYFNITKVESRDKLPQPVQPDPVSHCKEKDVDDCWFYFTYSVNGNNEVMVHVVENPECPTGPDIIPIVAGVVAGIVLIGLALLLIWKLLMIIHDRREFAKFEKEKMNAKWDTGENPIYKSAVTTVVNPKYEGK
T2 sequence (P13612 whole entry): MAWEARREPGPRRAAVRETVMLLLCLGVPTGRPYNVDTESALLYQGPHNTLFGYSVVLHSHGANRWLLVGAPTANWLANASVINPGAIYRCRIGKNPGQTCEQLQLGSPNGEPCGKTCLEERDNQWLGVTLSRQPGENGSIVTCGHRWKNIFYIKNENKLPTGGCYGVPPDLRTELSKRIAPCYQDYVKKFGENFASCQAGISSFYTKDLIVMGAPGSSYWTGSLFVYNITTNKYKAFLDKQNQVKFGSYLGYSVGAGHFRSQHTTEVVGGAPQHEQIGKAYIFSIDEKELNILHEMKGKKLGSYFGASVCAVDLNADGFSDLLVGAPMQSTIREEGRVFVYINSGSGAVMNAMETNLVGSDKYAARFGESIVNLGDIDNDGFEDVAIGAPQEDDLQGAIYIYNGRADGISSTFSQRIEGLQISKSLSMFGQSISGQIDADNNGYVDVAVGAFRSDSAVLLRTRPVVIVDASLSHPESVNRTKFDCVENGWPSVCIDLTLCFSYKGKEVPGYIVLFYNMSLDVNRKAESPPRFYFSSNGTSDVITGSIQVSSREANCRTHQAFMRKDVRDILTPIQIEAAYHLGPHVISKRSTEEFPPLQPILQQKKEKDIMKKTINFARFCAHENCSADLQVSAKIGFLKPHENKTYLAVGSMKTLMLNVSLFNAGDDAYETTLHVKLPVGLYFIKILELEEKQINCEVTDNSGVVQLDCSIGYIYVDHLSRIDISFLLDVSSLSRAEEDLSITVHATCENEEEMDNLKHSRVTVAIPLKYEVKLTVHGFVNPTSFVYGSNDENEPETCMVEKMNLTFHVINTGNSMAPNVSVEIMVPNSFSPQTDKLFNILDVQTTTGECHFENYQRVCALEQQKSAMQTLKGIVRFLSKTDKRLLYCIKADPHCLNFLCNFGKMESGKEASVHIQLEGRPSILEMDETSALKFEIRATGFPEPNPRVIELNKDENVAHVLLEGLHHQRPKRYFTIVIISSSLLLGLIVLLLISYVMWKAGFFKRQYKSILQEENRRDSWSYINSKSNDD

Take `Cc1ccccc1NC(=O)N1C(=O)CC1CC(=O)NCC(=O)O` (configuration not stated): the EC50 (in test [1]; in test [2]; at Integrin alpha-V/beta-3 [4]; on Integrin alpha-4/beta-1 [6]) was above 5000 nM in each case. Further, at Integrin alpha-4/beta-1 [3], the result was inactive. In addition, the IC50 on Integrin alpha-4/beta-1 [5] is above 1000 nM. In addition, on Integrin alpha-5/beta-1 [7] (filed as agonist), the outcome was Active.
In the case of `NCc1ccc(NC(=O)N2C(=O)CC2CC(=O)NCCC(=O)O)cc1.O=C(O)C(F)(F)F` (configuration not stated), the EC50 in [1] is 1560 nM; in test [2] it was above 5000 nM; at Integrin alpha-V/beta-3 [4], above 5000 nM; at Integrin alpha-4/beta-1 [6], above 5000 nM. Further, the outcome at Integrin alpha-4/beta-1 [3] was inactive. In test [8], this molecule returned a 50% inhibitory concentration (IC50) above 1000 nM. Moreover, the outcome on Integrin alpha-5/beta-1 [7] (filed as agonist) was Active.
Consider `Nc1ccc(CNC(=O)N2C(=O)CC2CC(=O)O)cc1.O=C(O)C(F)(F)F` (configuration not stated), for which the EC50 in [1] was above 5000 nM. Also, the outcome at Integrin alpha-5/beta-1 [9] and on Integrin alpha-5/beta-1 [7] was inactive. Moreover, the values for the IC50 (in [10]; in test [8]; on Integrin alpha-4/beta-1 [5]) were 6.7 nM, above 1000 nM and 498 nM, respectively. For the same molecule, the result at Integrin alpha-V/beta-3 [11] was Active. Further, the Activity entry in test [12] was “Dose-dependent effect”.

The record behind these values is ChEMBL document CHEMBL4680084, “New β-Lactam Derivatives Modulate Cell Adhesion and Signaling Mediated by RGD-Binding and Leukocyte Integrins” (J Med Chem, 2016).
